Measurements published in ChEMBL document CHEMBL5344459, “Suppressive Effects of Neuromedin U Receptor 2-Selective Peptide Agonists on Appetite and Prolactin Secretion in Mice” (2024).
Active and inactive are the calls of the source. The rule behind the calls is not given here. Non-standard residues stand in square brackets, D forms with d. Residues, ends and D or L forms follow the SMILES beside them. *: point of attachment. Propanoyl(3-cHex) = O=C(CCC1CCCCC1)*; Dab = NCC[C@H](N)C(=O)O

Key:
Mus musculus [1] = experiment: Induction of stress related behaviour in ddY mouse assessed as increase in cumulative grooming time at 200 nmol administered intranasally and measured after 3 hrs by open field test; format: functional; conditions: route nas
Mus musculus [2] = experiment: Induction of anxiety-like behaviour in ddY mouse assessed as decrease in inner ratio at 200 nmol administered intranasally and measured after 3 hrs by open field test; format: functional; conditions: route nas
Mus musculus [3] = experiment: Increase in water intake in ddY mouse at 200 nmol administered intranasally on days 0 to 2 and measured on days 4 to 5; format: functional; conditions: route nas, time 4-5 day
Method in brief: (§1)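 Daily i.n. dosing (200 nmol) or saline vehicle on days 0–2 in individually housed mice; body weight (relative to day 0), daily food intake and water intake recorded daily. N = 8, mean ± SD; two-way repeated measures ANOVA with Tukey–Kramer test.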

Mus musculus [4] = experiment: Suppression of restrain stress-induced plasma prolactin level in C57BL/6J mouse at 20 nmol administered intranasally and 50 mins later exposure to restraint stress for 40 mins by ELISA; format: functional, organism-based; conditions: route nas, time 90.0 min
Mus musculus [5] = experiment: Induction of stress related behaviour in ddY mouse assessed as increase in cumulative grooming time at 200 nmol administered intranasally and measured after 45 mins by open field test; format: functional; conditions: route nas
Method in brief: (§2)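 Open field (40 × 40 × 50 cm) with video tracking at 45 min and 24 h after i.n. dosing (200 nmol); total distance, cumulative grooming time, and inner ratio (% time in central 20 × 20 cm zone) scored. N = 8, mean ± SD; two-way repeated measures ANOVA, Tukey–Kramer.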

Mus musculus [6] = experiment: Effect on total distance travelled in ddY mouse at 200 nmol administered intranasally and measured after 3 hrs by open field test; format: functional; conditions: route nas
Mus musculus [7] = experiment: Suppression of appetite in ddY mouse assessed as decrease in body weight gain at 200 nmol administered intranasally as single dose on day 0; format: functional, organism-based; conditions: route nas
Method in brief: (§3)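 Single i.n. dose (200 nmol) or saline vehicle given on day 0; mice housed individually, with body weight, food and water consumed recorded daily. N = 8 per group, mean ± SD; two-way repeated measures ANOVA followed by Tukey–Kramer test.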

Mus musculus [8] = experiment: Suppression of appetite in ddY mouse assessed as decrease in food consumption at 200 nmol administered intranasally as single dose on day 0 and measured on day 1; format: functional, organism-based; conditions: route nas, time 1.0 day; method in brief: as §3
Mus musculus [9] = experiment: Suppression of appetite in ddY mouse assessed as decrease in daily food intake at 200 nmol administered intranasally on day 0 to 2 and measured on days 1 to 3; format: functional, organism-based; conditions: route nas, time 3.0 day; method in brief: as §1
Mus musculus [10] = experiment: Suppression of restrain stress-induced plasma prolactin level in C57BL/6J mouse at 200 nmol administered intranasally followed by exposure to restraint stress for 40 mins by ELISA; format: functional, organism-based; conditions: route nas
Mus musculus [11] = experiment: Suppression of plasma prolactin level in C57BL/6J mouse assessed as prolactin level at 20 nmol administered intranasally by ELISA (reference value: 0.45 +/-0.14 ng/ml); format: functional; conditions: route nas
Mus musculus [12] = experiment: Induction of stress related behaviour in ddY mouse assessed as increase in cumulative grooming time at 200 nmol administered intranasally and measured after 24 hrs by open field test; format: functional; conditions: route nas; method in brief: as §2
Mus musculus [13] = experiment: Suppression of appetite in ddY mouse assessed as body weight at 200 nmol administered intranasally on days 0 to 2 and measured for 3 days relative to day 0; format: functional; conditions: route nas, time 3 day; method in brief: as §1
Mus musculus [14] = experiment: Induction of anxiety-like behaviour in ddY mouse assessed as decrease in inner ratio at 200 nmol administered intranasally and measured after 45 mins by open field test; format: functional; conditions: route nas; method in brief: as §2
Mus musculus [15] = experiment: Induction of anxiety-like behaviour in ddY mouse assessed as decrease in inner ratio at 200 nmol administered intranasally and measured after 24 hrs by open field test; format: functional; conditions: route nas; method in brief: as §2
Mus musculus [16] = experiment: Effect on total distance travelled in ddY mouse at 200 nmol administered intranasally and measured after 45 mins by open field test; format: functional; conditions: route nas; method in brief: as §2
Mus musculus [17] = experiment: Suppression of restrain stress-induced plasma prolactin level in C57BL/6J mouse assessed as prolactin level at 20 nmol administered intranasally followed by exposure to restraint stress for 40 mins by ELISA (reference value: 2.04 +/-0.95 ng/ml); format: functional; conditions: route nas
Mus musculus [18] = experiment: Effect on water intake in ddY mouse at 200 nmol administered intranasally as single dose on day 0 and measured for 3 days; format: functional; conditions: route nas, time 3.0 day; method in brief: as §3

CC(C)C[C@H](NC(=O)CCC1CCCCC1)C(=O)N[C@@H](CC(C)C)C(=O)N[C@@H](CCN)C(=O)N1CCC[C@H]1C(=O)N[C@@H](CCCNC(=N)N)C(=O)N[C@@H](CC(N)=O)C(N)=O ({Propanoyl(3-cHex)}-LL[Dab]PRN-NH2)
Activity (Mus musculus [1]): inactive
Activity (Mus musculus [2]): inactive
Activity (Mus musculus [3]): Active
inhibition (Mus musculus [4]): inactive
Activity (Mus musculus [5]): Active
Activity (Mus musculus [6]): inactive
inhibition (Mus musculus [7]): Active
inhibition (Mus musculus [8]): Active
inhibition (Mus musculus [9]): Active
inhibition (Mus musculus [10]): Active
Activity (Mus musculus [11]): <0.15 ng/mL
Activity (Mus musculus [12]): inactive
Activity (Mus musculus [13]): <100%
Activity (Mus musculus [14]): Active
Activity (Mus musculus [15]): inactive
Activity (Mus musculus [16]): inactive
Activity (Mus musculus [17]): 0.49 ng/mL
Activity (Mus musculus [18]): inactive
